Screening data: PubChem BioAssay, Johns Hopkins Ion Channel Center
RGS4 pot: potentiators or activators of RGS4; HEK293 M3R/inducible RGS4, carbachol calcium flux Fluo4; active compounds read low; B-score at 10 µM; 310,000 compounds, 0.92% hits;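 active means B-score of the integrated calcium signal more than 4 SD below the library mean, with starting fluorescence not abnormally high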;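 further: negative B-score means reduced calcium response which marks RGS4 activation or potentiation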
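Assay system: Inducible-RGS4 HEK293 cells carrying M3 receptor | Schedule: Compound preincubation 20 min at room temperature before agonist | Signal: Kinetic calcium fluorescence imaging with Fluo4-AM dye, 2 µM | Read-out basis: B score from integrated fluorescence ratio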
RGS4 block: human RGS4 inhibition. P49798. HEK293 M3R/RGS4 inducible, Fluo-4 calcium flux; active compounds read high; triggered by carbachol at its EC20. B-score at 10 µM. 310,000 compounds, 0.45% hits. AID 463165;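 active means B-score, a plate-corrected calcium signal, over three deviations above library mean, with baseline fluorescence within five deviations of library mean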;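 further: RGS4 expression induced by doxycycline in cells with stable M3 receptor; B-score is computed from the integrated fluorescence ratio over baseline after carbachol; higher B-score means a larger calcium signal and so more RGS4 inhibition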
Target sequence (P49798 whole entry, looked up): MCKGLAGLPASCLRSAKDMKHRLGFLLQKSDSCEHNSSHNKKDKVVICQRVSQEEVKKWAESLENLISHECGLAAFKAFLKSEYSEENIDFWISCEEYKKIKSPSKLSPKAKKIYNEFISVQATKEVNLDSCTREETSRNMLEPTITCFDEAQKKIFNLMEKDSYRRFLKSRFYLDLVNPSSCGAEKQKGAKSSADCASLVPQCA
MrgX1 PAM: human MrgX1 positive allosteric modulation, primary screen. MrgX1-HEK293, Fluo-4 calcium flux, FDSS; active compounds read high. Q96LB2. B-score at 10 µM. 310,000 compounds, 0.63% hits;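 active means plate-corrected calcium response at least 3 library SD above typical, normal starting fluorescence, not activating the receptor alone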;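 further: compound read alongside a low EC10 to EC30 dose of BAM8-22 agonist; peak minus trough fluorescence over baseline measured at the second addition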
Target sequence (Q96LB2 whole entry, looked up): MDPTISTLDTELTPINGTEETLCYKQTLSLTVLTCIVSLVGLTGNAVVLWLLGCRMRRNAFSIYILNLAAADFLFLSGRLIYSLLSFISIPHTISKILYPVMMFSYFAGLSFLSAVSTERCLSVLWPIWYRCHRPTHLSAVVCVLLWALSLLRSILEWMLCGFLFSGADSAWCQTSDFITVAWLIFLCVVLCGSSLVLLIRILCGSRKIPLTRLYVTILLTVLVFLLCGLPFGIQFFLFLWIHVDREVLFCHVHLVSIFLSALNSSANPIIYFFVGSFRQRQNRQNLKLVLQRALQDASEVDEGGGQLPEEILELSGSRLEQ
MrgX1 agonist: human MrgX1 receptor agonism, primary screen | Q96LB2 | MrgX1-HEK293 cells, Fluo-4 calcium fluorescence, agonist mode; active compounds read high | B-score at 10 µM | 310,000 compounds, 0.44% hits | AID 588627;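 active means calcium response B-score plate-corrected fluorescence ratio at least 3 library SD, with starting fluorescence B-score inside 5 SD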
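Test system: Stable human MrgX1 HEK293 cell line | Schedule: Overnight plating before 1 h dye loading | Read-out basis: Baseline-normalised fluorescence change ratio, B-scored | Detection: Kinetic calcium dye fluorescence, Fluo-4 NW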
MrgX1 antag: blocks BAM8-22 activation of human MrgX1 receptor; Q96LB2; MRGX1-HEK293 calcium flux, Fluo-4, BAM8-22 antagonism; active compounds read low; B-score at 10 µM; 310,000 compounds, 1.3% hits; AID 588676;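 active means calcium-response B-score plate-corrected more than 3 library SD below zero, starting fluorescence within 5 deviations, no agonist response on first addition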;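 further: peak minus trough fluorescence over baseline after final BAM8-22 challenge near maximal dose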
RGS4 activ val: confirmation of RGS4 activators | shares compounds with RGS4 pot | HEK293 M3R/RGS4 inducible, carbachol calcium flux Fluo4 | inhibition, % at 10 µM | 1,100 compounds, 89% hits | AID 602282;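 active means inhibition above 3 SD of the buffer control wells, cut at about 41% in these data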;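 further: signal is the integrated peak-minus-minimum Fluo4 fluorescence over baseline ratio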
M3R Ca counter: counter-screen for RGS4 activators: effect in non-induced cells. 1,100 compounds, 82% hits. inhibition, % at 10 µM. shares compounds with RGS4 pot. HEK293 M3R non-induced RGS4, Fluo4 calcium flux; after carbachol challenge at its EC90;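 active means inhibition exceeding 3 SD of buffer-only control wells, cut at about 26% in these data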;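 further: percent drop in integrated peak-minus-baseline over baseline Fluo4 ratio after carbachol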
* = called active by the depositor; i = inactive; nt = no result given. Compounds with a hit are over-represented: about 3.5% of the library has one in this group of screens.

SMILES | RGS4 pot | RGS4 block | MrgX1 PAM | MrgX1 agonist | MrgX1 antag | RGS4 activ val | M3R Ca counter
COc1ccc(C)cc1S(=O)(=O)N1CCC(C(=O)NC2CCCC2)CC1 | -8.1* | i | i | i | i | 0 | 0
CN(C)c1nc(F)c(F)c(S(=O)(=O)c2ccccc2)c1F | i | i | i | i | i | nt | nt
Cc1c(OCC(=O)N(C)C)ccc2c3c(c(=O)oc12)CCCCC3 | -7.9* | i | i | i | i | 64* | 32*
CCc1nnc(NC(=O)c2sc3nc4cc(C)ccc4cc3c2N)s1 | -8.8* | i | i | i | i | 72* | 32*
Fc1cccc(Cc2noc(CN3CCSCC3)n2)c1 | i | i | i | i | i | nt | nt
Cc1cc(N(C)Cc2ccccc2)nc2cc(O)ccc12 | i | i | i | i | i | nt | nt
Cc1cccc2nc(COc3ccc(Cl)c4cccnc34)cn12 | -10* | i | i | i | i | 0 | 84*
CN1CCN(c2nc(-c3cccs3)cc(C(F)(F)F)n2)CC1 | -8.7* | i | i | i | i | 92* | 38*
COc1ccc2c(c1)C=C([C@@H]1C[C@H]3CN(c4ccccc4)C(=O)[C@]34CCCN14)CO2 | -10* | i | i | i | i | 70* | 84*
COc1ccc(OC)c(-c2csc(NC(=O)c3ccc(F)cc3)n2)c1 | -8.3* | i | i | i | i | 82* | 52*
COc1ccccc1N(C(=O)CCl)c1cn(C(C)=O)c2ccccc12 | -8.8* | i | i | i | i | 0 | 0
Cc1ccc(S(=O)(=O)CC(=O)Nc2nc(-c3ccccc3)cs2)cc1 | i | i | i | i | i | nt | nt
CC(C)C1Oc2ccccc2C(=O)N(CC(=O)c2ccc3c(c2)OCCO3)C1=O (configuration not stated) | -7.8* | i | i | i | i | 0 | 0
COc1ccc(NC(=O)CC2C(=O)N(c3ccc(F)cc3)C(=S)N2NC(=O)c2ccc(Cl)cc2)cc1 (configuration not stated) | -11* | i | i | i | i | 0 | 0
Cc1ccc(-c2nc3ccccn3c2NCc2ccc3c(c2)OCO3)cc1 | -9.5* | i | i | i | i | 89* | 71*
c1ccc2c(c1)[nH]c1c(N3CCN(C4CCCCC4)CC3)ncnc12 | -7.8* | i | i | i | i | 64* | 84*
O=C(NCCOc1ccc(F)cc1)c1ccccc1SCc1ccccc1 | -7.7* | i | i | i | i | 92* | 74*
COc1ccc(S(=O)(=O)N2CCCCC2)cc1NC(=O)C1COc2ccccc2O1 (configuration not stated) | -13* | i | i | i | i | 74* | 84*
CCOCCN1CCN(C2c3ccccc3CSc3ccccc32)CC1 (configuration not stated) | -13* | i | i | i | i | 92* | 90*
COc1ccc(S(=O)(=O)Nc2cccc(C)n2)c2ccccc12 | i | i | i | i | i | nt | nt
COc1ccc(C(=O)Nc2cccc(-c3nnc(-c4ccco4)o3)c2)cc1 | -9.6* | i | i | i | i | 88* | 48*
CN1CCN(C2Cc3cc(Cl)ccc3Sc3cc(F)ccc32)CC1 (configuration not stated) | -8* | i | i | i | i | 93* | 95*
COc1ccccc1CCN=C(N)NS(=O)(=O)c1ccc(C)c(C)c1 | i | i | i | i | i | nt | nt
CNC(=O)COc1ccc(Nc2nnc(-c3ccc(C)c(S(N)(=O)=O)c3)c3ccccc23)cc1 | i | i | i | i | i | nt | nt
CC12CNCC(C)(CN(C(c3ccccc3)c3ccccc3)C1)C2 | -7.7* | i | i | i | i | 66* | 27*
SMILES | RGS4 pot | RGS4 block | MrgX1 PAM | MrgX1 agonist | MrgX1 antag | RGS4 activ val | M3R Ca counter
CN(Cc1ccc(F)cc1)C(=O)C(c1ccccc1)c1ccccc1 | -9.1* | i | i | i | i | 82* | 84*
O=C(CN1CCCCC1)Nc1cccc(Cl)c1 | i | i | i | i | i | nt | nt
COc1ccc(N(CC(=O)NCCSc2ccc(C)cc2)S(=O)(=O)c2ccccc2)c(OC)c1 | -12* | i | i | i | i | 73* | 0
COc1cccc(/C=C(/C(=O)OCC(=O)NCC2CCCO2)c2ccccc2)c1 (configuration not stated) | i | i | i | i | i | nt | nt
O=C(NNC(=S)Nc1ccc(Br)cc1Cl)c1ccncc1 | i | i | i | i | i | nt | nt
Cc1cccc(NS(=O)(=O)c2ccc(C3CCCCC3)cc2)c1 | -8.8* | i | i | i | i | 94* | 92*
CC1CN(CCn2cnc3c(N)ncnc32)CC(C)O1 (configuration not stated) | i | i | i | i | i | nt | nt
CCOC(=O)c1ccc(NC(=O)N2CCc3ccccc3C2)cc1 | -8.9* | i | i | i | i | 84* | 44*
CCOc1cc(/C=C2\C(=N)N3N=C(S(=O)(=O)CC)SC3=NC2=O)ccc1OC(=O)c1ccco1 | i | i | i | i | i | nt | nt
Cc1ccc(C(=O)/C=C/c2ccc(Br)cc2)o1 | i | i | i | i | i | nt | nt
N#Cc1ccccc1Sc1ccccc1C(=O)NCC(c1ccco1)N1CCCC1 (configuration not stated) | -7.9* | i | i | i | i | 65* | 29*
COC(=O)C/C=C/[C@@H](C)[C@@H](/C=N/O[C@@H](C)c1cn([C@H](CO)Cc2ccccc2)nn1)NS(=O)(=O)c1ccc(C)cc1 | i | i | i | i | i | nt | nt
COC(=O)[C@@H](Cc1c[nH]c2ccccc12)NC(=O)c1cc(=O)[nH]c2ccccc12 | i | i | i | i | i | nt | nt
CC(C)n1nc(C(=O)Nc2nc3ccc(S(C)(=O)=O)cc3s2)c2ccccc2c1=O | i | i | i | i | i | nt | nt
O=C(CN1CCCCCC1)N1c2ccccc2Sc2ccccc21 | -11* | i | i | i | i | 92* | 92*
O=C(NC12CC3CC(CC(C3)C1)C2)OCCNC1CCCCC1 | i | i | i | i | i | nt | nt
Cc1c(N2C(=O)CSC2c2ccc([N+](=O)[O-])cc2)c(=O)n(-c2ccccc2)n1C (configuration not stated) | i | i | i | i | i | nt | nt
CCN(CC)CCNC(=O)c1ccc2c(=O)n(C3CCCC3)c(=S)[nH]c2c1 | -8.4* | i | i | i | i | 92* | 73*
